The source of these data is ChEMBL document CHEMBL1124654, “Synthesis and investigation of effects of 2-[4- [[(arylamino)carbonyl]amino]phenoxy]-2-methylpropionic acids on the affinity of hemoglobin for oxygen: structure-activity relationships” (1989).

Several values for one entry are separate records, joined by “and”; a condition that tells them apart may be missing. Equal entries are not always repeated.

Common to all, as to assay type: functional
For experiment [1], the species on record is Homo sapiens. As to the kind of experiment: Ability of 0.5 mm to reduce affinity of hemoglobin for oxygen is assessed from 50% partial pressure of oxygen in intact red cells. In a few lines: (§1)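 Intact red cells: 30-µL aliquots of fresh heparinized normal whole blood added to 5 mL of compound diluted in 0.1 M HEPES, pH 7.4; final hemoglobin 12.5 ± 0.5 µM by spectrophotometry. Equilibrated 30 min at 37 °C, then oxygenated in the instrument chamber. P50 (mmHg PO2 at 50% deoxygenation) read from the O2-dissociation curve. Initial screen at 1 mM in duplicate.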

Experiment [2] is filed under the species Homo sapiens. As to the kind of experiment: Ability of 1 mm to reduce affinity of hemoglobin for oxygen is assessed from 50% partial pressure of oxygen in intact red cells. In a few lines:
as §1

For experiment [3], the species on record is Homo sapiens. As to the kind of experiment: Ability of 0.5 mM to reduce affinity of hemoglobin for oxygen is assessed from 50% partial pressure of oxygen in membrane free hemoglobin solution. In a few lines: (§2)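 Membrane-free hemoglobin: erythrocytes washed five times in 0.15 M NaCl, lysed in 5 volumes of water, filtered through paper and then down to 0.22 µm. Compound dissolved in 0.1 M HEPES, pH 7.4, hemoglobin added to a final 12.5 ± 0.5 µM, incubated 30 min at 37 °C. P50 taken from the O2-dissociation curve. Initial screen at 1 mM in duplicate.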

Experiment [4] is filed under the species Homo sapiens. As to the kind of experiment: Ability of 1 mM to reduce affinity of hemoglobin for oxygen is assessed from 50% partial pressure of oxygen in membrane free hemoglobin solution. In a few lines:
as §2

Experiment [5] concerns the target Hemoglobin HbA (Homo sapiens) (UniProt P69905+P68871). The experiment is described as follows: Ratio of effect of compound on affinity of hemoglobin for oxygen to that of control. In a few lines:
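Mean P50 with compound divided by mean P50 of the respective controls. P50 measured from O2-dissociation curves at 37 °C after 30 min in 0.1 M HEPES, pH 7.4, with hemoglobin at 12.5 ± 0.5 µM, in intact red cells or membrane-free hemoglobin.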

For experiment [6], the species on record is Homo sapiens. As to the kind of experiment: Ability of 0.05 mM to reduce affinity of hemoglobin for oxygen is assessed from 50% partial pressure of oxygen in intact red cells. In a few lines: as §1
Experiment [7] is filed under the species Homo sapiens. The experiment is described as follows: Ability of 0.1 mM to reduce affinity of hemoglobin for oxygen is assessed from 50% partial pressure of oxygen in intact red cells. In a few lines:
as §1

Experiment [8] is filed under the species Homo sapiens. The experiment is described as follows: Ability of 0.2 mM to reduce affinity of hemoglobin for oxygen is assessed from 50% partial pressure of oxygen in intact red cells. The essentials:
as §1

For experiment [9], the species on record is Homo sapiens. The experiment is described as follows: Ability of 0.05 mM to reduce affinity of hemoglobin for oxygen is assessed from 50% partial pressure of oxygen in membrane free hemoglobin solution. The essentials: as §2
Experiment [10] is filed under the species Homo sapiens. As to the kind of experiment: Ability of 0.1 mM to reduce affinity of hemoglobin for oxygen is assessed from 50% partial pressure of oxygen in membrane free hemoglobin solution. In a few lines: as §2
The species entered for experiment [11] is Homo sapiens. As to the kind of experiment: Ability of 0.2 mM to reduce affinity of hemoglobin for oxygen is assessed from 50% partial pressure of oxygen in membrane free hemoglobin solution. In a few lines: as §2
For experiment [12], the species on record is Homo sapiens. The experiment is described as follows: Ability of 0.5 mM to reduce affinity of hemoglobin for oxygen is assessed from 50% partial pressure of oxygen in intact red cells. In a few lines:
as §1

The species entered for experiment [13] is Homo sapiens. The experiment is described as follows: Ability of 1 mM to reduce affinity of hemoglobin for oxygen is assessed from 50% partial pressure of oxygen in intact red cells. In a few lines:
as §1

Sequence of Hemoglobin HbA (Homo sapiens) (P68871 2-147 partner limits assumed): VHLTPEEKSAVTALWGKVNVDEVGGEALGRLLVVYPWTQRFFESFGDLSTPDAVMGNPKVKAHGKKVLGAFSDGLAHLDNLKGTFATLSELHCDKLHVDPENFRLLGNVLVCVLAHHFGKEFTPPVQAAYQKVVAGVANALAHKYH
Sequence of Hemoglobin HbA (Homo sapiens) (P69905 2-142 limits assumed): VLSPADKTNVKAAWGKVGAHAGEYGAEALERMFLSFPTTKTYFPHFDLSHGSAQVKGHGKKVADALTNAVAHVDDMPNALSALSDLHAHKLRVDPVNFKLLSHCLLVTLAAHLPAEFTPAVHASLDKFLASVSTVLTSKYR

Turning to `CC(C)(Oc1ccc(NC(=O)Nc2ccc([N+](=O)[O-])cc2)cc1)C(=O)O`, the P50 in experiment [1] was found to be 21 mmHg; in experiment [2], 26.5 mmHg; in [3] it was 13 mmHg; in experiment [4], 19 mmHg. For the same compound, the Ratio in [5] is 2.79 [middle of 4 runs].

Regarding `CC(C)(Oc1ccc(NC(=O)Nc2cc(Cl)c(Cl)c(Cl)c2)cc1)C(=O)O`, the P50 in [6] amounted to 27.5 mmHg; in experiment [7], 35 mmHg; in experiment [8], 60 mmHg; in experiment [9], 16.2 mmHg; in experiment [10], 28.5 mmHg; in experiment [11], 57.2 mmHg.

For the compound `CC(C)(Oc1ccc(CCNC(=O)c2ccc(Cl)cc2)cc1)C(=O)O` [BEZAFIBRATE], the P50 came out at 14.5 mmHg in experiment [12], 17 mmHg in experiment [13], 9 mmHg in [3] and 14.2 mmHg in [4]. For the same compound, the Ratio in experiment [5] was 1.63 [middle of 4 runs].

Turning to `CC(C)(Oc1ccc(NC(=O)c2cc(Cl)cc(Cl)c2)cc1)C(=O)O`, the P50 in experiment [12] stood at 19.66 mmHg; in [13] it was 25.33 mmHg; in experiment [3], 12.2 mmHg; in [4] it was 16 mmHg. Further, the Ratio in experiment [5] is 2.34 [middle of 4 runs].

In the case of `CC(C)(Oc1ccc(CCNC(=O)c2cc(Cl)cc(Cl)c2)cc1)C(=O)O`, the P50 is 17.75 mmHg in [12], 22.75 mmHg in [13], 10 mmHg in [3] and 12.5 mmHg in experiment [4]. Also, the Ratio in experiment [5] is 1.78 and 1.42 and 2.33.

On to `CC(C)(Oc1ccc(NC(=O)Nc2cc(Cl)c(Cl)cc2Cl)cc1)C(=O)O`, for which the P50 in experiment [6] stood at 14.25 mmHg; in [7] it was 17.75 mmHg; in [8], 31 mmHg; in [9], 9 mmHg; in [10], 12 mmHg; in experiment [11] it was 16.8 mmHg.
